Source: ChEMBL document CHEMBL1121954, “Studies on the synthesis of chemotherapeutics. 12. Synthesis and antitumor activity of N-phthalidyl-5-fluorouracil derivatives” (1982)
Several values for one entry are separate records, joined by “and”; a condition that tells them apart may be missing. Equal entries are not always repeated.

Assays:
Mus musculus [1] = test: In vivo antitumor activity against MH 134 cell line in female […] mice after oral administered dose of 150 mg/kg; format: functional
Mus musculus [2] = test: In vivo antitumor activity against MH 134 cell line in female […] mice after oral administered dose of 50 mg/kg; format: functional
Mus musculus [3] = test: In vivo antitumor activity against Meth A cell line in female […] mice after oral administered dose of 150 mg/kg; format: functional
Mus musculus [4] = test: In vivo antitumor activity against P-388 Leukemia cell line in female BDF1 mice after oral administered dose of 25 mg/kg; format: functional
Procedure, shortened: (§1)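 Female BDF1 mice, 17-23 g, five per group, inoculated intraperitoneally with 10^6 P-388 cells. Oral dosing once daily for 9 days, beginning 1 day after implantation. Activity is % T/C, the median survival time of treated mice relative to controls.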

Mus musculus [5] = test: In vivo antitumor activity against P-388 Leukemia cell line in female BDF1 mice after oral administered dose of 100 mg/kg; format: functional; procedure, shortened: as §1
Mus musculus [6] = test: In vivo antitumor activity against MH 134 cell line in female […] mice after oral administered dose of 25 mg/kg; format: functional
Mus musculus [7] = test: In vivo antitumor activity against MH 134 cell line in female […] mice after oral administered dose of 200 mg/kg; format: functional
Mus musculus [8] = test: In vivo antitumor activity against P-388 Leukemia cell line in female BDF1 mice after oral administered dose of 50 mg/kg; format: functional; procedure, shortened: as §1
Mus musculus [9] = test: In vivo antitumor activity against P-388 Leukemia cell line in female BDF1 mice after oral administered dose of 200 mg/kg; format: functional; procedure, shortened: as §1
Mus musculus [10] = test: In vivo antitumor activity against Meth A cell line in female BALB/c mice after oral administered dose of 50 mg/kg
Mus musculus [11] = test: In vivo antitumor activity against Meth A cell line in female […] mice after oral administered dose of 200 mg/kg; format: functional
Mus musculus [12] = test: In vivo antitumor activity against Meth A cell line in female BALB/c mice after oral administered dose of 200 mg/kg; death

O=C1OC(n2c(=O)[nH]cc(F)c2=O)c2ccccc21 (stereo not drawn)
T/C (Mus musculus [1]): 37%
T/C (Mus musculus [2]): 45%
T/C (Mus musculus [3]): 19%
T/C (Mus musculus [4]): 111%
T/C (Mus musculus [5]): 120%
T/C (Mus musculus [6]): 77%
T/C (Mus musculus [7]): 17%
T/C (Mus musculus [8]): 104%
T/C (Mus musculus [9]): 102%
T/C (Mus musculus [10]): 37%
T/C (Mus musculus [11]): 7% and 19%

O=c1[nH]c(=O)n(C2CCCO2)cc1F (stereo not drawn) [TEGAFUR]
T/C (Mus musculus [1]): 50%
T/C (Mus musculus [2]): 64%
T/C (Mus musculus [3]): 23%
T/C (Mus musculus [4]): 115%
T/C (Mus musculus [5]): 136%
T/C (Mus musculus [6]): 100%
T/C (Mus musculus [7]): 32%
T/C (Mus musculus [12]): death
T/C (Mus musculus [8]): 104%
T/C (Mus musculus [9]): 106%

O=C1OC(n2c(=O)c(F)cn(C3CCCO3)c2=O)c2ccccc21 (stereo not drawn)
T/C (Mus musculus [4]): 104%
T/C (Mus musculus [5]): 115%
T/C (Mus musculus [8]): 109%
T/C (Mus musculus [9]): 111%

O=C1OC(n2cc(F)c(=O)n(C3OC(=O)c4ccccc43)c2=O)c2ccccc21 (stereo not drawn)
T/C (Mus musculus [4]): 97%
T/C (Mus musculus [5]): 102%
T/C (Mus musculus [8]): 104%
T/C (Mus musculus [9]): 102%

CC(=O)n1cc(F)c(=O)n(C2OC(=O)c3ccccc32)c1=O (stereo not drawn)
T/C (Mus musculus [4]): 106%
T/C (Mus musculus [5]): 104%
T/C (Mus musculus [8]): 97%
T/C (Mus musculus [9]): 111%

O=C1OC(n2cc(F)c(=O)[nH]c2=O)c2ccccc21 (stereo not drawn)
T/C (Mus musculus [1]): 22%
T/C (Mus musculus [2]): 34%
T/C (Mus musculus [3]): 7%
T/C (Mus musculus [4]): 118%
T/C (Mus musculus [5]): 129%
T/C (Mus musculus [6]): 50%
T/C (Mus musculus [7]): 8%
T/C (Mus musculus [12]): death
T/C (Mus musculus [8]): 116%
T/C (Mus musculus [9]): 124%
T/C (Mus musculus [10]): 26%

Cc1ccccc1C(=O)n1c(=O)c(F)cn(C2OC(=O)c3ccccc32)c1=O (stereo not drawn)
T/C (Mus musculus [4]): 113%
T/C (Mus musculus [5]): 102%
T/C (Mus musculus [8]): 99%
T/C (Mus musculus [9]): 109%
